ChEMBL document CHEMBL3352570, “ST7612AA1, a thioacetate-ω(γ-lactam carboxamide) derivative selected from a novel generation of oral HDAC inhibitors” (J Med Chem, 2014)

Columns and labels:
[1] = molecular target: T1, Protein deacetylase HDAC6 (Homo sapiens, UniProt Q9UBN7); assay: Inhibition of HDAC6 (unknown origin) using fluorogenic tetrapeptide RHKK(Ac) substrate by fluorescence assay
T1 sequence (Q9UBN7 whole entry): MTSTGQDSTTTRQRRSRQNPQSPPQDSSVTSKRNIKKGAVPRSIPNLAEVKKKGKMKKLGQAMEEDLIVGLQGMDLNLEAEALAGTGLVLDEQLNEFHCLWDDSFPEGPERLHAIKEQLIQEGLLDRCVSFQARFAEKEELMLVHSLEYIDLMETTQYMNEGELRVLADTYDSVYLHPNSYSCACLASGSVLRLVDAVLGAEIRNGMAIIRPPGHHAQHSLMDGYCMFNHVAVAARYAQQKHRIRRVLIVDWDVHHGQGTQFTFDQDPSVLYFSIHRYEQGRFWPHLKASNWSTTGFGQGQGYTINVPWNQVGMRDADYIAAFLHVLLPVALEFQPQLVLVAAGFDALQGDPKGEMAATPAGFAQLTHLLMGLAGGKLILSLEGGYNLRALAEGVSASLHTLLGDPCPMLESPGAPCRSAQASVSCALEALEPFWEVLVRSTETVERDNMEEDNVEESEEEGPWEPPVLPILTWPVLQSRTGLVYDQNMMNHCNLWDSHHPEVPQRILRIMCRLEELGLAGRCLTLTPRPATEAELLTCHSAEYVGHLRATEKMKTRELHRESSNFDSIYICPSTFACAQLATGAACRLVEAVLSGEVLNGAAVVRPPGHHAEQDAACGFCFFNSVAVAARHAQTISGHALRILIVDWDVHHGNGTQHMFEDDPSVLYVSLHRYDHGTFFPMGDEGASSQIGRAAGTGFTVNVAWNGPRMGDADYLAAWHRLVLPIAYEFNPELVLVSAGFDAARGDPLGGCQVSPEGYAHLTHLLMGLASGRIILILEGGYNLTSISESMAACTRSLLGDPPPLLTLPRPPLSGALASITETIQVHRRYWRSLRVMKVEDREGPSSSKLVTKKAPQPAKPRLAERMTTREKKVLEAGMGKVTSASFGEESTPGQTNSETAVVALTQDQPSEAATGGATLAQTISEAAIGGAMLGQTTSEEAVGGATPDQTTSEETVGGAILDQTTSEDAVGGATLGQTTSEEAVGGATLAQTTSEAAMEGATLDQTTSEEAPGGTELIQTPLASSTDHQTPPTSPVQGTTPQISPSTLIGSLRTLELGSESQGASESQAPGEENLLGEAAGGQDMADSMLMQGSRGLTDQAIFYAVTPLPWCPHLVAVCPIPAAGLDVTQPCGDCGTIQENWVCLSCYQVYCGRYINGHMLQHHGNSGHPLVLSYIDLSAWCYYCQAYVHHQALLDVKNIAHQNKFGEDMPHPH

[2] = Efflux ratio of permeability from apical to basolateral side to basolateral to apical side of human Caco2 cells in presence of digoxin; type: ADME, cell-based; conditions: caco-2
Procedure, shortened: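 Caco-2 AB/BA flux ratio measured with digoxin coincubated with test and reference compounds. Means of at least three experiments.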

[3] = molecular target: Histone deacetylase 1 (Homo sapiens, UniProt Q13547); assay: Inhibition of HDAC1 (unknown origin) using fluorogenic tetrapeptide RHKK(Ac) substrate by fluorescence assay
Sequence of Histone deacetylase 1 (Q13547 whole entry): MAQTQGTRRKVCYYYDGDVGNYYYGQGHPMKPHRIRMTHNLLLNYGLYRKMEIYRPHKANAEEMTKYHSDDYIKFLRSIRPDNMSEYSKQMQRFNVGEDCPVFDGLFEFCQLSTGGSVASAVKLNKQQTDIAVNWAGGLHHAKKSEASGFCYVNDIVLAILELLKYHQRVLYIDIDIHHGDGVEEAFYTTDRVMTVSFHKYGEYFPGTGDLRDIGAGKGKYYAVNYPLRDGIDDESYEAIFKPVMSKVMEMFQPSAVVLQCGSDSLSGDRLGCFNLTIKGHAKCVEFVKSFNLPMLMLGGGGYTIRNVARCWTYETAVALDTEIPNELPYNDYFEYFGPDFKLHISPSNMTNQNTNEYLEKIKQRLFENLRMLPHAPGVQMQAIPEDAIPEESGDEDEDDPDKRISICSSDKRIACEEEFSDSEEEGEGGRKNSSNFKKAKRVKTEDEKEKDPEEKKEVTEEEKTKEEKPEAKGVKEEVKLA

[4] = molecular target: Histone deacetylase 2 (Homo sapiens, UniProt Q92769); assay: Inhibition of HDAC2 (unknown origin) using fluorogenic tetrapeptide RHKK(Ac) substrate by fluorescence assay
Sequence of Histone deacetylase 2 (Q92769 whole entry): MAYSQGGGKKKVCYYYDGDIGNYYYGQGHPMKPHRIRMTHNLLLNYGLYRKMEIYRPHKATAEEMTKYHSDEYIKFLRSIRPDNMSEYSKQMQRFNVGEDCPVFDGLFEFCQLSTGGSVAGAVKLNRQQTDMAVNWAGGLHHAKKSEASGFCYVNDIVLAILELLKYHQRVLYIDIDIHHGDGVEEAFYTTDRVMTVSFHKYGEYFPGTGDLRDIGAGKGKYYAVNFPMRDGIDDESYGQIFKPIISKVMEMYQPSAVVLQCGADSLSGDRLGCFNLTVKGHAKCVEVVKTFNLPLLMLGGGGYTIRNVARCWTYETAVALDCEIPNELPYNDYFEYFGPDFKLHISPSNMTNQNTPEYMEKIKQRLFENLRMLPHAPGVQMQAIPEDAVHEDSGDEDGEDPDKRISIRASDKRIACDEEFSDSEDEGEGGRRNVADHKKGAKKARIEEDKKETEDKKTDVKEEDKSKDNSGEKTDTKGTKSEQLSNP

[5] = Intrinsic clearance in human hepatocytes assessed per million cells at 5 uM by LCMS/MS analysis; type: ADME, cell-based, Hepatocyte; conditions: read-out: CLH
Procedure, shortened: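 Incubation in human hepatocytes. […] Values are means of at least three experiments.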

[6] = molecular target: T2, Polyamine deacetylase HDAC10 (Homo sapiens, UniProt Q969S8); assay: Inhibition of HDAC10 (unknown origin) using fluorogenic tetrapeptide RHKK(Ac) substrate by fluorescence assay
T2 sequence (Q969S8 whole entry): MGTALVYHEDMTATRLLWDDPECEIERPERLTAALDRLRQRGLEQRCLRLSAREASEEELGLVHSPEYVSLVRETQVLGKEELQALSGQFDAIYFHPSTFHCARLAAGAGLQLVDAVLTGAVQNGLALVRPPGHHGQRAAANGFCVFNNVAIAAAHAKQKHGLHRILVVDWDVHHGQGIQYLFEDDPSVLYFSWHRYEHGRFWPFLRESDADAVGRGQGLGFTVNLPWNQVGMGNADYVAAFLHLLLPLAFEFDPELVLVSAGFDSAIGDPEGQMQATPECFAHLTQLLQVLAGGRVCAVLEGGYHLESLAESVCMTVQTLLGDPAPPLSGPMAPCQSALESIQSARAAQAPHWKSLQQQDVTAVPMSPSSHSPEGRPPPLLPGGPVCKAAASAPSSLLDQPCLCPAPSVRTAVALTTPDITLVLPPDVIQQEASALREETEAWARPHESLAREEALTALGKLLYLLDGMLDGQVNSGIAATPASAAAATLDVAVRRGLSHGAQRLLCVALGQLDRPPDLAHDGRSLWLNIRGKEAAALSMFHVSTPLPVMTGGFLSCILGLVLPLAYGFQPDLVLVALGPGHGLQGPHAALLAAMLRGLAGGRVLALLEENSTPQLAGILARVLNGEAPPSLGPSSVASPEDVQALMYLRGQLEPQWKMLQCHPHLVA

IC50 [1]: 0.003 µM
Ratio [2]: 3.6
IC50 [3]: 0.013 µM
IC50 [4]: 0.078 µM
hepatocyte CLint at 5 µM [5]: 15.4 µL/min/1e6 cells
IC50 [6]: 0.011 µM
Structure (SMILES): O=C1CC[C@@H](C(=O)N[C@H](CCCCCS)C(=O)Nc2ccccc2)N1
